TRPC6 inh: inhibitors of mouse TRPC6 channel; Q61143; HEK293-TRPC6, membrane potential dye, ACh-evoked depolarization; active compounds read low; B-score at 10 µM; 310,000 compounds, 1.1% hits;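 active = B-score under library mean minus 3 SD, initial fluorescence not abnormally high, positive integrated signal ratio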;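 also: B-score derived from integrated fluorescence ratio over the kinetic read; more negative B-score means stronger inhibition of depolarization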
Target sequence (Q61143 whole entry, looked up): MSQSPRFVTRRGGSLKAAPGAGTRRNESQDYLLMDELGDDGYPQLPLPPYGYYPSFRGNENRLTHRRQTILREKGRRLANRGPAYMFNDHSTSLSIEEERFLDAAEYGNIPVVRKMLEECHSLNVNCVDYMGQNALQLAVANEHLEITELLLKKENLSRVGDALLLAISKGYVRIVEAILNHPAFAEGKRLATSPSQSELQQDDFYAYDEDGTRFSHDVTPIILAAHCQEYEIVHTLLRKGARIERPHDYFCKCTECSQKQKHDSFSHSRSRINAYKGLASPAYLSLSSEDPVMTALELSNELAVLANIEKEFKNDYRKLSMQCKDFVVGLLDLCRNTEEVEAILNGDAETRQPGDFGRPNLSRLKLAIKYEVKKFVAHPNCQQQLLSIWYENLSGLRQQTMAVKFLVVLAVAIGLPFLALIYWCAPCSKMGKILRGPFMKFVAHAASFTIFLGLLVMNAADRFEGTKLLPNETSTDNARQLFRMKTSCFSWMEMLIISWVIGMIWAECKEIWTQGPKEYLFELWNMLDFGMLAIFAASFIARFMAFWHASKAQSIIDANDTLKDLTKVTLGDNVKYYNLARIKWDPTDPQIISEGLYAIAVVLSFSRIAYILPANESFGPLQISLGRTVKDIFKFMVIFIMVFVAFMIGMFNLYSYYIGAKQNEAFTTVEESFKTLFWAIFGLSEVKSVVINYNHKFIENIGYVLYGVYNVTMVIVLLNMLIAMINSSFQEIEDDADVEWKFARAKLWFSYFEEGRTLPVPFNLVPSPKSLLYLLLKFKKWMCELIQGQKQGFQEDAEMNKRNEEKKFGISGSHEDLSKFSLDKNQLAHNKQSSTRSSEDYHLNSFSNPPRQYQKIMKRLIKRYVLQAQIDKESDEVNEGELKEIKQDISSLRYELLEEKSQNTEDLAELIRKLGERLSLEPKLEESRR
TRPC6 act: activates the mouse TRPC6 cation channel; 310,000 compounds, 0.13% hits; Q61143; B-score at 10 µM; HEK293-TRPC6 membrane potential dye fluorescence; active compounds read high;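 active = B-score of the integrated fluorescence ratio above library mean plus 3 SD, and starting fluorescence ratio within library mean plus 5 SD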;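 also: higher score means more depolarization so channel activation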
TRPC4 agonist: TRPC4 (mouse) channel activation | Q9QUQ5 | HEK293 TRPC4beta/mu-opioid, Fluo4 calcium fluorescence; active compounds read high | 310,000 compounds, 0.49% hits | B-score at 10 µM;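 active = B-score above 5 SD of library B-scores, and initial fluorescence ratio not above library mean plus 5 SD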;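 also: positive B-score marks a calcium rise read as TRPC4 activation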
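System – HEK293 cells stably co-expressing mouse TRPC4beta and mu-opioid receptor · Signal – Fluo4 calcium-sensitive dye fluorescence, kinetic, 1 Hz baseline · Benchmarks – buffer (low) and maximal DAMGO (high) · Read-out – B score of integrated fluorescence ratio per well · Incubation – dye loading 45 min room temperature, 110 s kinetic read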
TRPC4 PAM: TRPC4 (mouse) allosteric potentiation; Q9QUQ5; HEK293 TRPC4beta/mu-opioid, DAMGO EC20, Fluo-4 Ca2+ flux; active compounds read high; B-score at 10 µM; 310,000 compounds, 0.42% hits; AID 2227;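 active = B-score of calcium response area above 5 SD of library B-scores, with initial fluorescence ratio within 5 SD of library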;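 also: B-score of integrated fluorescence ratio over time as area under calcium response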
TRPC4 block: TRPC4 (mouse) channel inhibition. Q9QUQ5. HEK293 TRPC4beta/mu-opioid, DAMGO-evoked Fluo4 calcium flux; active compounds read low. B-score at 10 µM. 300,000 compounds, 0.39% hits. AID 2247;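 active = B-score over 3 SD under the library average, no early fluorescence shift, positive overall ratio signal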
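Signal: kinetic Fluo4 fluorescence imaging of calcium influx. Material: stable TRPC4beta/mu-opioid receptor HEK293 cells. Probe or stimulus: DAMGO in two steps, submaximal then maximal.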
TRPC4 sel inh 2: second selectivity test of TRPC6 inhibitors: effect on mouse TRPC4. HEK293 TRPC4/MOR, membrane potential dye fluorescence; channel activated by saturating DAMGO dose. AID 2776. 920 compounds, 42% hits. shares compounds with TRPC6 inh. inhibition, % at 10 µM;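 active = compounds whose fluorescence signal differed from control wells by over 3 SD, either direction, in both duplicate plates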
TRPC4 spec: mouse TRPC4 off-target activity of TRPC6 inhibitors | AID 2777 | shares compounds with TRPC6 inh | 920 compounds, 61% hits | activity change, negative = inhibition, % at 10 µM | HEK293 TRPC4/mu-opioid, membrane potential fluorescence;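 active = rise or fall in signal beyond 3 SD of buffer-only wells in both replicate plates, either sign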;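 also: integrated kinetic ratio of fluorescence range over baseline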
HEK293 MPD ctr 2-1: parental HEK293 nonspecific activity of TRPC6 inhibitors, second screen | shares compounds with TRPC6 inh | parental HEK293 membrane potential dye fluorescence; maximal acetylcholine challenge after compound addition | signal change vs control, % at 10 µM | 920 compounds, 31% hits;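 active = membrane potential signal moving either way by over 3 SD of the maximum-effect control, in both duplicate plates, meaning non-specific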
HEK293 MPD ctr-1: parental HEK293 nonspecific activity of TRPC6 inhibitors | shares compounds with TRPC6 inh | parental HEK293 membrane potential dye fluorescence | membrane potential signal change, % at 10 µM | 920 compounds, 60% hits;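 active = membrane potential signal shifting up or down by more than 3 SD of buffer-only wells, on both duplicate plates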
HEK293 MPD ctr-2: counter-screen for TRPC6 modulators: effect in parental HEK293 cells; shares compounds with TRPC6 inh; membrane potential dye fluorescence; membrane potential signal change, % at 10 µM; 2,400 compounds, 51% hits; AID 488924;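 active = membrane potential signal moves up or down beyond 5 SD from buffer-only wells, on both duplicate plates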
HEK293 MPD ctr 2-2: second check of TRPC6 modulator effects in parental HEK293 cells; shares compounds with TRPC6 inh; inhibition, % at 10 µM; membrane potential dye fluorescence; after compound, maximal acetylcholine stimulation; AID 488926; 2,400 compounds, 14% hits;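 active = membrane potential signal drops by more than 5 SD from the mean control signal, in both duplicate plates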;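 also: plate controls were acetylcholine ECmax control wells for no effect and buffer only wells for full effect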
TRPC4/MOR mod: mouse TRPC4 off-target activity of TRPC6 modulators. shares compounds with TRPC6 inh. HEK293 TRPC4/mu-opioid, membrane potential fluorescence. percent change from control (negative = decrease, positive = increase), % at 10 µM. 2,400 compounds, 69% hits;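 active = membrane potential signal moved up or down beyond 5 SD of buffer control wells, in both duplicate plates, actives on both sides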;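 also: plate controls were assay buffer wells for no effect and DAMGO maximal-effect wells for full effect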
TRPC4 ctr inh 2: second check of whether TRPC6 modulators also affect mouse TRPC4; HEK293 TRPC4/mu-opioid, membrane potential dye fluorescence; stimulated with maximal-effect DAMGO; shares compounds with TRPC6 inh; 2,400 compounds, 55% hits; inhibition, % at 10 µM;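 active = drop in membrane potential signal beyond 5 SD of the control wells in both duplicate plates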;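 also: TRPC4 counter screen for TRPC6 hits run under conditions tuned for TRPC6 not TRPC4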
TRPC6 block conf: mouse TRPC6 inhibitor confirmation; shares compounds with TRPC6 inh; 3,300 compounds, 43% hits; inhibition, % at 10 µM; HEK293-TRPC6, membrane potential dye, ACh-evoked depolarization; AID 488960;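 active = fluorescence ratio falls more than 5 SD below the full-stimulation control mean, in both duplicate runs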;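 also: integrated fluorescence ratio of peak minus minimum over baseline after agonist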
TRPC6 act confirm: mouse TRPC6 activator confirmation; shares compounds with TRPC6 inh; HEK293-TRPC6 membrane potential dye fluorescence, FDSS; activation, % at 10 µM; 2,800 compounds, 11% hits; AID 488961;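 active = ratio signal rise beyond 5 SD above unstimulated control wells' mean, seen in both duplicate runs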;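 also: plate controls were buffer EC0 wells for no effect and acetylcholine ECmax response for full effect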
* = called active by the depositor; i = inactive; x = no result shown; + = active, no number. The list is not random: actives were taken first. Their share in the collection is about 2.3%.

SMILES	TRPC6 inh	TRPC6 act	TRPC4 agonist	TRPC4 PAM	TRPC4 block	HEK293 MPD ctr-2	HEK293 MPD ctr 2-2	TRPC4/MOR mod	TRPC4 ctr inh 2	TRPC6 block conf	TRPC6 act confirm	others
CSc1ccc(S(=O)(=O)NCC(=O)OCC(=O)N(Cc2ccccc2)C(C)C)cc1[N+](=O)[O-]	i	i	i	i	i	x	x	x	x	x	x
Cc1cccc(N2CCN(C(=O)C(C)n3nc(C)n4c(cc5occc54)c3=O)CC2)c1C (stereo not given)	-5.07*	i	i	i	i	i	i	13.5%*	i	i	x
NC(=O)COC(=O)c1cc(-c2cccs2)nn1-c1ccccc1	i	i	i	i	x	x	x	x	x	x	x
CCC[n+]1c2ccccc2cc2ccccc21	-11.9*	i	i	i	i	-175.5%*	84.5%*	-91.0%*	65.5%*	67.5%*	i
Cc1nc2ccccc2n1S(=O)(=O)c1ccc(F)cc1	i	i	i	i	i	x	x	x	x	x	x
COc1cc(OC)c2c(C)cc(=O)oc2c1C(CCN1CCOCC1)c1ccc(N(C)C)cc1 (stereo not given)	-5.3*	i	i	i	i	-141.0%*	i	-28.5%*	52.0%*	42.0%*	i
Cc1onc(-c2c(Cl)cccc2Cl)c1NC(=O)N1CCSCC1	i	12*	i	i	i	i	i	i	i	i	i
COc1cccc(CNC(=O)c2nnn(CC(=O)Nc3cccc(C)c3)c2N)c1	i	i	i	i	i	x	x	x	x	x	x
O=C(Cc1cc(=O)oc2cc(O)ccc12)NC(Cc1ccc(Cl)cc1)C(=O)O (stereo not given)	i	i	i	i	i	x	x	x	x	x	x
CN1CCN(c2ccc(Nc3ccnc4cc(Cl)ccc34)cc2)CC1	-6.4*	i	i	i	i	-106.5%*	i	-24.5%*	52.0%*	46.0%*	i
Cc1ccc(C#CC[N+]2(CC#Cc3ccc(C)cc3)CCCCC2)cc1	-5.39*	i	i	i	i	92.0%*	i	17.0%*	i	44.5%*	x
Oc1ccc(-c2nc3ccccc3s2)c(O)c1	-5.37*	i	i	i	i	i	i	i	i	i	i
CCc1ccc(S(=O)(=O)N/N=C\c2cn(CC(N)=O)c3ccccc23)cc1	i	i	i	i	i	x	x	x	x	x	x
Cc1cnc(CNC(=O)C2CCC(=O)N(CCc3ccc(Cl)cc3)C2)cn1 (stereo not given)	i	i	i	i	i	x	x	x	x	x	x
CCC(C(=O)Nc1ccc(C(=O)O)cc1NC(=O)C(CC)c1ccccc1)c1ccccc1 (stereo not given)	i	i	i	i	i	x	x	x	x	x	x
CCN(CC)CCCNc1nc2ccccc2c2nc(-c3ccncc3)nn12	-7.24*	i	i	i	i	x	x	x	x	68.8%*	i	TRPC4 sel inh 2=61.0%*;TRPC4 spec=-23.4%*;HEK293 MPD ctr 2-1=-0.5%*;HEK293 MPD ctr-1=-315.5%*
Cc1cccc(/C(N)=N/OC(=O)COc2ccc(Cl)cc2)c1	i	i	i	i	i	x	x	x	x	x	x
O=c1c2ccccc2oc2ccc(NCCCn3ccnc3)cc12	i	i	i	i	i	x	x	x	x	x	x
CCOC(=O)Nc1ccc2c(c1)N(C(=O)N1CCN(C)CC1)c1ccccc1S2	-5.3*	i	i	i	i	i	i	i	36.5%*	i	i
CCN(CC)CCNC(=O)c1ccc(NC(=O)C2CCN(S(=O)(=O)c3ccc4c(c3)OCCO4)CC2)cc1	i	i	i	i	i	x	x	x	x	x	x
CN1CCN(c2ccc(NC(=O)c3ccc(Cl)cc3Cl)cc2)CC1	-5.93*	i	i	i	i	i	i	i	i	i	i
Cn1c(=O)[nH]c(=O)c2c1nc(N1CCN(Cc3ccccc3)CC1)n2CCSc1ncccn1	-7.91*	i	i	i	i	-329.0%*	96.5%*	-59.0%*	62.5%*	58.0%*	i
CCN(CC)CCNC(=O)c1ccc(NC(=O)c2cccc(S(=O)(=O)Nc3ccc(C)cc3)c2)cc1	-9.71*	i	i	i	i	x	x	x	x	56.1%*	i	TRPC4 sel inh 2=i;TRPC4 spec=i;HEK293 MPD ctr 2-1=41.0%*;HEK293 MPD ctr-1=i
Cc1ccn2c(Nc3ccccc3C)c(-c3ccccn3)nc2c1	-5.7*	i	i	i	i	-129.5%*	i	-27.0%*	81.0%*	i	i
CCCN1C(=S)SC(C)(C)C1/[N+]([O-])=C/c1cccnc1 (stereo not given)	i	i	i	i	i	x	x	x	x	x	x
CC(C)(C)Nc1c2ccccc2nc2ccccc12	-8.9*	i	i	i	i	-201.5%*	i	-34.0%*	87.0%*	53.0%*	i
Nc1nc(SCC(=O)Nc2ccc([N+](=O)[O-])cc2)[nH]c(=O)c1NC(=O)c1ccc(Br)o1	i	i	i	i	i	x	x	x	x	x	x
COc1ccc(S(=O)(=O)N2CCCCCC2)cc1NC(=O)Cc1ccccc1F	-8.92*	16.3*	i	i	i	i	i	i	i	i	i
CNC(=O)Cn1c(C)cc(=O)c2cccc(C)c21	-6.25*	i	i	i	i	-397.5%*	i	-54.5%*	30.5%*	i	i

Screening data from PubChem.
